One experiment relates to HL-60. Kind of experiment: Antioxidant activity against TPA-induced ROS production in human HL60 cells by 2',7'-dichlorodihydrofluorescein diacetate cellular-based assay. Type of experiment: functional, cell-based. In a few lines: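 HL-60 cells (1 × 10^6 cells/mL) in RPMI 1640 with 10% FBS and antibiotics, 37 °C, 5% CO2. Cells were pretreated 30 min with a range of test concentrations, then stimulated 30 min with 100 ng/mL TPA, then given DCFH-DA (5 μg/mL) for 15 min. DCF fluorescence was read at 530 nm, and percent inhibition was calculated against TPA-treated controls without test material.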

Experiment [1] relates to Radical scavenging activity. Kind of experiment: Antioxidant activity assessed as DPPH free radical scavenging activity by TLC […] assay. The format is functional. In outline: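 Compounds were dissolved in DMSO at 2.0 mg/mL and 4.0 μg of each was spotted onto scored silica gel GF TLC plates. Residual DMSO was removed under vacuum. Plates were sprayed with 0.2% (w/v) DPPH in MeOH and radical scavenging was judged visually 30 min after spraying.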
On the technique in general: The DPPH test is a chemical assay of radical scavenging.

Active and inactive are the calls of the source. The calls are words filed in the database; no cut-off is given here.

Our source for the IC50 and Activity values is ChEMBL document CHEMBL1159380, “Marine natural products as novel antioxidant prototypes” (J Nat Prod, 2003).

For the compound `COc1cc2ccnc3c2c(c1O)N(C)C=C3` [ISOAAPTAMINE], in the experiment with HL-60 (Homo sapiens, HL-60), the IC50 is above 55 µM. For the same compound, in experiment [1], the outcome was Active. In turn, `COc1cc2ccnc3c2c(c1OC)NC=C3` [AAPTAMINE] gave an IC50 with HL-60 (Homo sapiens, HL-60) above 55 µM. The outcome in experiment [1] was Active.

In the experiment with HL-60 (Homo sapiens, HL-60), `CC(C)=CCC/C(C)=C/Cc1cc(O)c(Br)cc1O` [CYMOPOL] came in with an IC50 of 4 µM. The result in experiment [1] was Active. In turn, `CC(C)=CCC[C@H](C)c1ccc(C)cc1O` yielded an IC50 in the experiment on HL-60 (Homo sapiens, HL-60) of 209 µM. As to `COc1c(OC)c(O)c2c(=O)c(C)c(/C=C/c3cc(OC(C)=O)cc(OC(C)=O)c3)oc2c1OC` [HORMOTHAMNIONE DIACETATE], the IC50 with HL-60 (Homo sapiens, HL-60) is 18.3 µM. Moreover, in experiment [1], the result was inactive.

As for `OCc1cc(Br)c(O)c(O)c1Cc1ccc(O)c(Br)c1` [AVRAINVILLEOL], in the experiment with HL-60 (Homo sapiens, HL-60), the IC50 stood at 6.1 µM. In addition, the result in experiment [1] was Active. In the experiment with HL-60 (hl-60), VITAMIN E [listing 1 of 2 here] came in with an IC50 of 255 µM. Compound `CC(=O)OC/C=C(\OC(C)=O)C(C)=O` showed an IC50 in the experiment on HL-60 (Homo sapiens, HL-60) of 49 µM. Moreover, in experiment [1], the outcome was inactive. In the case of VITAMIN E [listing 2 of 2 here], the result in experiment [1] was Active. As for `Cc1ccc([C@@H](C)CCCC(C)(C)O)c(O)c1`, the result in the experiment with HL-60 was inactive.

As for `O=C1C(C2=C3c4ccccc4NC3/C(=C\c3ccc(O)cc3)C2=O)=C2C(=Nc3ccccc32)/C1=C\c1ccc(O)cc1` (stereo not given) [SCYTONEMIN], the 50% inhibitory concentration (IC50) with HL-60 (Homo sapiens, HL-60) was above 23 µM. The compound `O=C1O[C@H]([C@@H](O)CO)C(O)=C1O` [ASCORBIC ACID] gave an IC50 in the experiment with HL-60 (Homo sapiens, HL-60) of 9.7 µM. For the same compound, the result in experiment [1] was Active. The compound `CCC(C)CC(C(=O)N/C=C\c1c[nH]c2ccccc12)N(C)Cc1ccc(O)cc1` (stereo not given) [ARAGILAMIDE] returned an IC50 in the experiment with HL-60 (Homo sapiens, HL-60) of 11 µM. Turning to `COc1c(OC)c(O)c2c(=O)c(C)c(/C=C/c3cc(O)cc(O)c3)oc2c1OC` [HORMOTHAMNIONE], the IC50 with HL-60 (Homo sapiens, HL-60) was above 31 µM. In the case of `CC1(C)CCC[C@]2(C)[C@H]3C=C4C=C(O)C(=O)C=C4O[C@@]3(C)CC[C@@H]12` [PUUPEHENONE], the IC50 with HL-60 (Homo sapiens, HL-60) came out at 27 µM. For the same compound, in experiment [1], the result was Active. `C/C(=C\Cc1cc(O)c(Br)cc1O)CCCC(C)(C)O` came in with an IC50 in the experiment with HL-60 (Homo sapiens, HL-60) above 14.6 µM. The outcome in experiment [1] was Active.

Usually IC50 stands for the concentration at which inhibition is half-maximal.
